Compound activity deposited in PubChem BioAssay by The Scripps Research Institute Molecular Screening Center.
TAAR1 antag: human TAAR1 antagonists, primary screen, Fluo-8 calcium fluorescence, CHO RD-HGA16 cells; inhibition, % at 3 µM; Trace amine-associated receptor 1 (Homo sapiens), Q96RJ0; 360,000 tested, 1.5% active; antagonist;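 active means inhibition above a per-plate cutoff, the mean inhibition of test compounds on that plate plus 3 SD, cut at about 49% in these data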
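Test system: CHO RD-HGA16 cells bearing hTAAR1 | Reagent: β-PEA, EC80 | Compound dosing: 3 µM, single point | Schedule: Dye loading 75 min at 37 °C, then 30 min room temperature | Signal: Calcium fluorescence with Fluo-8 | Evaluation: Percent inhibition of PEA-evoked calcium signal, max/basal emission ratio | Control set: DMSO-only wells and EC80 β-PEA-stimulated wells | Repeats: Singlicate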
GalR3 antag: GalR3 antagonists in HEK293 cells, primary screen, cell-based, fluorescence readout. inhibition, % at 3 µM. Galanin receptor type 3 (Homo sapiens), O60755. HEK293 GalR3-CNG cAMP membrane potential fluorescence; galR3 body fused to GalR1 C-terminus. 360,000 tested, 0.44% active;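 active means inhibition above the screen-wide average plus 3 SD, cut at about 13% in these data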;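 further: forskolin and galanin both at EC90 stimulate the cells; cAMP rise reported by CNG channel membrane potential dye signal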
Target sequence (O60755 1-299 limits assumed): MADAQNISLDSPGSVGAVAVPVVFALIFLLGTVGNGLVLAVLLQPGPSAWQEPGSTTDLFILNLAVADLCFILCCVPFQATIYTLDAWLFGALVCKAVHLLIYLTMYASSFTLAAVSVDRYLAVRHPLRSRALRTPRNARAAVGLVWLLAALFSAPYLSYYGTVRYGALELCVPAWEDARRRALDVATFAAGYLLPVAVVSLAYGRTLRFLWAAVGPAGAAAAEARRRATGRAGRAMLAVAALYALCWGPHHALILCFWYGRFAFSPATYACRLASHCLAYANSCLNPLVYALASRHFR
OX1R antag-1: OX1R (HCRTR1) antagonists, primary screen, fluorescence, CHO/OX1R cells, Fluo-8 calcium, orexin A; AID 434989, 2010; inhibition, % at 5 µM; Orexin/Hypocretin receptor type 1 (Homo sapiens), O43613; 330,000 tested, 0.43% active; Fluo-8 calcium fluorescence;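 active means inhibition above its plate's threshold, mean inhibition of all tested compounds on the plate plus 3 SD, cut at about 37% in these data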
Target sequence (O43613 whole entry, looked up): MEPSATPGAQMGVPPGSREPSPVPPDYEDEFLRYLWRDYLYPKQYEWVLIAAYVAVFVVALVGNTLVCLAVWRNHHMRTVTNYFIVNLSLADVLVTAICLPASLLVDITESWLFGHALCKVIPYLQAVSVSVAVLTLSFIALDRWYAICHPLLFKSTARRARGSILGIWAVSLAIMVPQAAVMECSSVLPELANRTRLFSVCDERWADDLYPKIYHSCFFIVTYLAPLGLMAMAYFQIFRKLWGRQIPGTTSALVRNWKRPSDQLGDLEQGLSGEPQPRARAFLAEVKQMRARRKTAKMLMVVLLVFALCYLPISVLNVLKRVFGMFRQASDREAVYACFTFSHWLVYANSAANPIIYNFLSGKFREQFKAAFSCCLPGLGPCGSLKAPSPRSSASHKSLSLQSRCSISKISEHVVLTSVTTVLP
TAAR1 ag: human TAAR1 agonists, primary screen, Fluo-8 calcium fluorescence, CHO RD-HGA16 cells. AID 624467, 2012. vehicle wells 0%, saturating PEA agonist 100%. activation, % at 3 µM. Trace amine-associated receptor 1 (Homo sapiens), Q96RJ0. 360,000 tested, 0.99% active;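 active means activation above the mean activation of all test compounds in the run plus 3 SD, cut at about 38% in these data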
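Signal – calcium-sensitive Fluo-8 signal, excitation 470-495, emission 515-575 nm · System – RD-HGA16 (CHO) cells co-expressing Gα16 and hTAAR1 · Incubation – 17-24 h seeding, 75 min 37 °C dye, 30 min RT · Compound dosing – 3 µM single concentration · Repeats – no replicates (n 1)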
CHO parental Ca: ATP-evoked calcium signal inhibitors, parental CHO, primary screen, counter-screen for OX1R antagonist project, cell-based, fluorescence, Fluo-8 calcium dye; inhibition, % at 5.6 µM; parental CHO-K1, ATP-induced calcium, Fluo-8 fluorescence; 330,000 tested, 0.63% active;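 active means inhibition above that plate's mean sample inhibition plus 3 SD, cut at about 26% in these data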
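Material: parental CHO cells / Compound: single nominal dose of 5.6 µM per compound / Signal: Fluo-8 fluorescence / Replicates: singlicate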
OX1R antag-2: antagonists of human orexin 1 receptor (OX1R). 330,000 tested, 1.8% active. AID 485270, 2010. inhibition, % at 6.6 µM. Orexin/Hypocretin receptor type 1 (Homo sapiens), O43613. OX1R-expressing cells, FRET antagonist read-out; in the data active means inhibition mostly above about 38%, no sharp cut-off; inactive means mostly below about 40%
OX1R Ca confirm: OX1R (HCRTR1) antagonists, confirmation, fluorescence, CHO/OX1R cells, Fluo-8 calcium, orexin A; AID 492963, 2010; 1,100 tested, 38% active; orexin A calcium Fluo-8 fluorescence; inhibition, % at 5 µM; shares compounds with OX1R antag-1; in the data active means inhibition above about 29%
CHO Ca counter: ATP-evoked calcium inhibition in parental CHO, counter-screen for OX1R antagonist project, cell-based, fluorescence, CHO-K1, triplicate | 1,100 tested, 9.3% active | ATP-induced calcium, Fluo-8 fluorescence | shares compounds with OX1R antag-1 | inhibition, % at 5.6 µM;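 active means inhibition above a per-plate limit, the mean inhibition of that plate's test compounds plus 3 SD, cut at about 25% in these data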
OX1R HTRF conf: OX1R (HCRTR1) antagonists, confirmation, cell-based, HTRF; shares compounds with OX1R antag-2; OX1R-expressing cells, HTRF antagonist assay; inhibition, % at 6.6 µM; 1,800 tested, 49% active; in the data active means inhibition above about 55%;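 further: CHO cells expressing OX1R stimulated with orexin A at about EC80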
CHO-K1 HTRF cnt: signal inhibition in parental CHO-K1 cells, counter-screen for OX1R antagonist project, cell-based, HTRF; inhibition, % at 6.6 µM; HTRF counterscreen; AID 493232, 2011; shares compounds with OX1R antag-2; 1,800 tested, 48% active; in the data active means inhibition above about 17%
nonsel antag count: nonselective antagonists in TAAR1 counter-screen cells, counter-screen for hTAAR1 antagonist project, cell-based, fluorescence, calcium | shares compounds with TAAR1 antag | counterscreen cell line, antagonist mode | inhibition, % at 3 µM | 2,400 tested, 77% active | AID 651780, 2012; in the data active means inhibition above about 22%;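 further: CHO-Ga16 host cells stimulated with ATP at an EC80 level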
TAAR1 ant conf: human TAAR1 antagonists, retest of hits, confirmation, cell-based, fluorescence; shares compounds with TAAR1 antag; TAAR1-expressing cells, fluorescence antagonist read-out; inhibition, % at 3 µM; 2,400 tested, 40% active; in the data active means inhibition above about 49%;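 further: CHO-Ga16 host cells challenged with agonist PEA near its EC80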
Ga16 ag counter-1: calcium activation in Ga16-expressing cells, counter-screen for TAAR1 antagonist project, cell-based, fluorescence | shares compounds with TAAR1 antag | agonist counterscreen | activation, % at 3 µM | 2,400 tested, 18% active; in the data active means activation above about 12%
TAAR1 ag count: TAAR1 activation by candidate antagonists – cell-based, fluorescence, counter-screen for TAAR1 antagonist project | shares compounds with TAAR1 antag | hTAAR1 cell line, agonist mode | activation, % at 3 µM | 2,400 tested, 2% active | AID 651955, 2012; in the data active means activation above about 37%;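 further: CHO cells stably expressing TAAR1 with calcium dye readout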
TAAR1 ag conf: human TAAR1 agonists, retest of hits, confirmation, Fluo-8 calcium fluorescence, CHO RD-HGA16 cells. shares compounds with TAAR1 ag. scaled: DMSO 0%, maximal phenethylamine 100%. activation, % at 3 µM. 2,400 tested, 82% active. AID 651783, 2012;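 active means activation above a cutoff set at the run's mean compound activation plus 3 SD, cut at about 39% in these data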
Ga16 ag counter-2: nonselective calcium mobilization agonists, CHO-Ga16 cells, counter-screen for hTAAR1 agonist project, cell-based, fluorescence, CHO-Ga16 parental line; 2,400 tested, 50% active; Fluo-8 calcium fluorescence; normalized to maximal ATP response, DMSO zero; shares compounds with TAAR1 ag; AID 651787, 2012; activation, % at 3 µM;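 active means activation above the run cutoff, the mean activation over all tested wells plus 3 SD, cut at about 12% in these data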
TAAR1 desensitize: TAAR1 desensitization by agonist hits, confirmation, counter-screen for TAAR1 agonist project, cell-based, fluorescence, tachyphylaxis; 2,400 tested, 46% active; inhibition, % at 3 µM; CHO RD-HGA16 hTAAR1, Fluo-8 calcium, beta-PEA response inhibition; shares compounds with TAAR1 ag; AID 651951, 2012;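 active means inhibition above the run cutoff, the mean inhibition of all test compounds plus 3 SD, cut at about 49% in these data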;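 further: beta-PEA stimulus applied at its EC80; loss of beta-PEA calcium signal after compound pretreatment read as receptor desensitization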
Ga16 nonsel ant: inhibition of ATP-evoked calcium response in CHO-Ga16 cells, counter-screen for TAAR1 agonist project, cell-based, fluorescence; shares compounds with TAAR1 ag; CHO-Ga16 ATP-induced calcium, Fluo-8 fluorescence; inhibition, % at 3 µM; 2,400 tested, 39% active; AID 651952, 2012;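 active means inhibition above the plate's mean compound inhibition plus 3 SD, computed per plate, cut at about 22% in these data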
GalR3 conf: GalR3 antagonist hit confirmation, cell-based, fluorescence, triplicate; shares compounds with GalR3 antag; HEK293 GalR3 CNG cAMP biosensor, membrane potential fluorescence; galR3 fused to GalR1 carboxy tail; challenged with forskolin and galanin at EC90; inhibition, % at 3 µM; 1,600 tested, 59% active;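 active means inhibition above the primary screen's cutoff, the mean inhibition of all screened compounds plus 3 SD, cut at about 13% in these data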
CNG parental: nonspecific cAMP agonists in parental HEK-CNG cells, counter-screen for GalR3 antagonist project, cell-based, fluorescence, high throughput; shares compounds with GalR3 antag; HEK293-CNG parental cells, cAMP membrane potential fluorescence; normalised: DMSO wells 0%, forskolin wells 100%; activation, % at 3 µM; 1,600 tested, 10% active; AID 652268, 2013; in the data active means activation above about 1.3%
Numbers stand for hits; - = inactive; . = no result shown. Sampled rows, rich in hits. Any-hit rate of the full collection: about 4.3%.

SMILES	TAAR1 antag	GalR3 antag	OX1R antag-1	TAAR1 ag	CHO parental Ca	OX1R antag-2	OX1R Ca confirm	CHO Ca counter	TAAR1 ag conf	Ga16 ag counter-2	TAAR1 desensitize	Ga16 nonsel ant	others
COC(=O)[C@]12C[C@H](CC(=O)NCCc3ccccc3OC)C(=O)N(Cc3ccc4c(c3)OCO4)C1=C[C@H](COCc1ccccc1)O[C@@H]2C	.	-	.	.	.	.	.	.	.	-	.	-
FC(F)(F)COc1ccc(-n2ccnc2)nn1	-	-	-	-	-	-	-	-	.	.	.	.
Cc1ccc(S(=O)(=O)N2CCN(C)CC2c2ccccc2)cc1 (stereo not drawn)	-	-	-	-	-	-	.	.	.	.	.	.
Cc1cc(OCC(=O)Nc2cccc(S(=O)(=O)N3CCCCC3)c2)ccc1Cl	-	-	-	-	-	-	-	-	.	.	.	.
COc1cc(/C=C/C(=O)CC(=O)/C=C/c2ccc(O)c(OC)c2)ccc1O	69.2	.	-	-	-	-	31.5	30.3	.	.	.	.	nonsel antag count=48.4;TAAR1 ant conf=49.8;Ga16 ag counter-1=28.3;TAAR1 ag count=-
CCOc1ccc(NC(=O)c2cc(C3CC3)nc3c2cnn3C(C)C)cc1OC	-	-	-	-	-	-	.	.	.	.	.	.
Fc1ccc(-c2cc(C(F)(F)C(F)F)[nH]n2)cc1	74.9	-	-	81.4	-	-	37.2	-	91.4	53.4	73.6	39.2
O=C(NCCN1C(=O)S/C(=C\c2ccccc2)C1=O)c1cc(S(=O)(=O)N2CCOCC2)c(Cl)cc1Cl	78.3	-	-	-	-	-	58.7	-	.	.	.	.	nonsel antag count=50.4;TAAR1 ant conf=70.0;Ga16 ag counter-1=19.4;TAAR1 ag count=-
NS(=O)(=O)c1ccc(CNC(=O)c2cc(-c3cccnc3)nc3ccc(Cl)cc23)cc1	-	-	-	-	-	-	.	.	.	.	.	.
CCN1C(=O)/C(=C/C=C2\N(CC)c3cc(S(=O)(=O)N(C)C)ccc3N2c2ccccc2)SC1=S	-	-	-	61.8	-	-	71.8	68.0	48.4	56.4	71.9	77.6
COc1ccc(S(=O)(=O)N2CCOC2CNC(=O)C(=O)NCc2ccc3c(c2)OCO3)cc1C (stereo not drawn)	-	-	.	-	.	.	.	.	.	.	.	.
Cc1cc(C)nc(/N=C(\N)Nc2ccc(SC(F)F)cc2)n1	94.6	-	-	101.9	-	-	63.8	-	98.6	63.1	98.3	69.4
CCN1CCN(c2ccc(NC(=O)CCc3c(C)nc4c(-c5ccccc5)c(C)nn4c3C)cc2)CC1	.	-	-	.	-	-	.	.	.	-	.	-
O=C(COC(=O)c1ccc(Cl)nc1)NCCc1ccccc1	-	-	-	-	-	-	.	.	.	.	.	.
O=C(N/N=C/c1ccco1)c1cc(-c2ccc3ccccc3c2)n[nH]1	71.5	-	43.7	47.6	-	-	-	-	67.0	53.0	95.8	88.4
O=C(NC(Nc1ncc(S(=O)(=O)c2ccc([N+](=O)[O-])cc2)s1)(C(F)(F)F)C(F)(F)F)c1ccc(Cl)cc1	-	72.7	-	-	-	119.6	30.1	65.0	.	.	.	.	OX1R HTRF conf=57.8;CHO-K1 HTRF cnt=35.7;GalR3 conf=40.7;CNG parental=-
COc1ccc(C(=O)NNC(=S)NC(=O)c2ccco2)cc1	-	-	-	58.8	-	-	-	-	66.0	38.6	-	-
Cc1cc(C)nc(/N=C(\N)Nc2ccc(F)c([N+](=O)[O-])c2)n1	70.6	-	-	68.3	-	-	39.7	-	62.6	38.0	70.0	39.0
